Kir21 block: inhibitors of mouse Kir2.1 inward-rectifier potassium channel; HEK293-Kir2.1, FluxOR thallium flux fluorescence; stronger effect = lower value; B-score at 10 µM; hit rate 0.85% among 310,000;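 active = fluorescence ratio B-score at or below minus 3 SD of library scores, with starting-brightness B-score within 2 SD, cut at about -4.2 in these data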;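 note: channel flux triggered by added potassium and thallium sulfate stimulus; B-score of peak minus minimum fluorescence over baseline after thallium stimulus; more negative B-score means stronger Kir2.1 block with less thallium influx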
Target sequence (P35561 whole entry, looked up): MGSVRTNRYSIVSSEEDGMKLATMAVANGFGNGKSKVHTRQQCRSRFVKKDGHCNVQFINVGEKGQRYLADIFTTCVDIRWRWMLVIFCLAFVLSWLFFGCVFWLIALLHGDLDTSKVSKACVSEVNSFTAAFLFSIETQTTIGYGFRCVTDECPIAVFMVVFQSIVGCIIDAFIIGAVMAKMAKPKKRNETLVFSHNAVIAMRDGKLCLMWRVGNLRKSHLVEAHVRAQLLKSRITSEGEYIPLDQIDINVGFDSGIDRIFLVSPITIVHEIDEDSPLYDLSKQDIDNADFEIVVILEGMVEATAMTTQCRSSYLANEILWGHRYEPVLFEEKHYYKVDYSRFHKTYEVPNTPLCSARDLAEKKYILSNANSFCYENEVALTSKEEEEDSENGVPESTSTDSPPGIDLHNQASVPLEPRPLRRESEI
TRPC6 activator: mouse TRPC6 channel activators, primary screen, cell-based, HEK293, membrane potential dye; Short transient receptor potential channel 6 (Mus musculus), Q61143; HEK293-TRPC6 membrane potential dye fluorescence; stronger effect = higher value; B-score at 10 µM; hit rate 0.13% among 310,000;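 active = B-score of the integrated fluorescence ratio above library mean plus 3 SD, and starting fluorescence ratio within library mean plus 5 SD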;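 note: higher score means more depolarization so channel activation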
TRPC4 PAM: positive allosteric modulators of TRPC4, primary screen, cell-based, mouse TRPC4beta, HEK293 mu-opioid, Fluo-4 calcium. Short transient receptor potential channel 4 (Mus musculus), Q9QUQ5. DAMGO EC20, Fluo-4 Ca2+ flux; stronger effect = higher value. B-score at 10 µM. hit rate 0.42% among 310,000;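 active = B-score of calcium response area above 5 SD of library B-scores, with initial fluorescence ratio within 5 SD of library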;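 note: B-score of integrated fluorescence ratio over time as area under calcium response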
TRPC6 inhibitor: mouse TRPC6 channel inhibitors, primary screen, cell-based, HEK293, membrane potential dye | ACh-evoked depolarization; stronger effect = lower value | hit rate 1.1% among 310,000 | AID 2553, 2010 | B-score at 10 µM;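 active = B-score under library mean minus 3 SD, initial fluorescence not abnormally high, positive integrated signal ratio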;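 note: B-score derived from integrated fluorescence ratio over the kinetic read; more negative B-score means stronger inhibition of depolarization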
TRPC4 agonist: activators of mouse TRPC4 channel, primary screen, Fluo4 calcium, HEK293 TRPC4beta/mu-opioid cells; Short transient receptor potential channel 4 (Mus musculus), Q9QUQ5; Fluo4 calcium fluorescence; stronger effect = higher value; B-score at 10 µM; hit rate 0.49% among 310,000;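 active = B-score above 5 SD of library B-scores, and initial fluorescence ratio not above library mean plus 5 SD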;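 note: positive B-score marks a calcium rise read as TRPC4 activation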
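Test system: HEK293 cells stably co-expressing mouse TRPC4beta and mu-opioid receptor | Schedule: Fluo4 dye loading 45 min at room temperature, 110 s recording | Measured by: Kinetic Fluo4 calcium fluorescence, 5 s baseline at 1 Hz | Evaluation: B score of integrated ratio | Controls: Buffer (low) and maximal DAMGO (high)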
TRPC4 block: inhibitors of mouse TRPC4 channel, primary screen, Fluo4 calcium, HEK293 TRPC4beta/mu-opioid cells; DAMGO-evoked Fluo4 calcium flux; stronger effect = lower value; B-score at 10 µM; hit rate 0.39% among 300,000; AID 2247, 2010;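 active = B-score over 3 SD under the library average, no early fluorescence shift, positive overall ratio signal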
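material = TRPC4beta/mu-opioid receptor HEK293 cell line | probe or stimulus = sequential submaximal and maximal DAMGO stimulation | compound dosing = one concentration per compound | measured by = Fluo4 Ca2+ flux fluorescence | evaluation = integrated fluorescence ratio relative to baseline, converted to per-well B score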
* hit, by the source's call; i = inactive. In the library only some 3% were active in any assay of this set; here they are far more common.

SMILES | Kir21 block | TRPC6 activator | TRPC4 PAM | TRPC6 inhibitor | TRPC4 agonist | TRPC4 block
CN(C)CCCN=Cc1c(O)n(CCc2ccccc2)c(=O)[nH]c1=O | 1.8 | i | i | i | i | i
Oc1ccc(CC2(N3CCCC3)CCCCC2)cc1 | 0 | i | i | i | i | i
COc1cccc(CC(=O)N(C)C2CCCN(Cc3ccccc3F)C2)c1 (stereo unspecified) | -1.6 | i | i | i | i | i
COc1cccc(CCNCc2ccc(SC)cc2)c1 | -7.5* | i | i | i | i | i
COc1ccc(O)c(CN2CCCC(C(=O)c3ccccc3SC)C2)c1 (stereo unspecified) | 0.11 | i | i | i | i | -6*
CNCC(O)c1cc(OCc2ccccc2)c(OCc2ccccc2)cc1F (stereo unspecified) | -6* | i | i | i | i | i
O=C(O)COc1ccc(Cl)cc1Cl | -0.38 | i | i | i | i | i
Cc1cc(Oc2cc(NN3CCCCC3)c([N+](=O)[O-])cc2[N+](=O)[O-])ccc1[N+](=O)[O-] | 0.6 | i | i | i | i | i
CN1CCN(c2c(F)cc([N+](=O)[O-])c(N)c2Br)CC1 | -0.03 | i | i | i | i | i
CCN1CCN(Cc2cc(Br)ccc2O)CC1 | 1.3 | i | 23* | i | i | i
O=C1C2CCCC1C(N1CCCC1)CC2 (stereo unspecified) | 2.6 | i | i | i | i | i
CC(C)CNc1c2c(nc3ccccc13)CCC2 | -0.08 | i | i | i | i | i
CCN1CCN(c2cc(N3CCCC3)c([N+](=O)[O-])cc2F)CC1 | -4.2* | i | 17* | i | i | i
CCCCn1c(C)c(C(=O)O)c2cc(OC)c3ccccc3c21 | 1.8 | i | i | i | i | i
CCOC(=O)C1(c2ccccc2)CCN(CC(=O)Nc2ccc(C)cc2)CC1 | -2.4 | i | i | i | i | -8*
Cn1c(O)c(C(=NCCc2c[nH]c3ccccc23)c2ccccc2)c(=O)n(C)c1=O | 1.4 | i | i | i | i | i
c1ccc(C(OCCN2CCN(c3ncccn3)CC2)c2ccccc2)cc1 | -2.1 | i | i | i | i | i
S=P(NC1CCCCC1)(N1CC1)N1CC1 | -1.6 | i | i | i | i | i
NS(=O)(=O)OC(CCc1ccccc1)C(Cl)(Cl)Cl (stereo unspecified) | -3 | i | 12* | i | i | i
O=[N+]([O-])c1ccc(N2CCNCC2)c(Cl)c1 | 0.61 | i | 20* | i | 48* | i
COc1ccc(NP(=O)(Nc2ccc(OC)cc2)Oc2ccccc2)cc1 | -0.16 | i | 12* | i | i | i
CCOC(=O)C(O)(c1ccc(N(C)C(=O)COc2ccccc2)cc1)C(F)(F)F (stereo unspecified) | 0.25 | i | i | i | i | i
O=S(=O)(c1ccc(Cl)cc1)N1CCCC1c1cccnc1 (stereo unspecified) | -5.2* | i | i | i | i | i
C=C(C)[C@H]1CN[C@H](C(=O)O)[C@H]1CC(=O)O | 0.41 | i | i | i | i | i
CNCCc1nc(N)n[nH]1 | -0.56 | i | i | i | 101* | i
SMILES | Kir21 block | TRPC6 activator | TRPC4 PAM | TRPC6 inhibitor | TRPC4 agonist | TRPC4 block
CC(C)CN(CC(C)C)c1ccc(C=C2C(=O)NC(=S)NC2=O)cc1[N+](=O)[O-] | -2.8 | i | i | i | i | -7*
CN(C)CCSCc1nnc2n1-c1ccc(Cl)cc1C(c1ccccc1Cl)=NC2 | -0.4 | i | i | i | i | i
Cc1ccccc1CN1CCN(c2ccc(Cl)cc2)CC1 | 1.2 | i | i | i | i | i
CN(C)c1ccc(/C=C/[N+](=O)[O-])cc1 | -6.3* | 19* | i | i | i | i
CN(C)c1ccc(/C=C2/C(=N\O)C3CCN2CC3)cc1 | 1.2 | i | i | i | i | i
O=S(=O)(NC1CN2CCC1CC2)c1ccc(Cl)cc1 (stereo unspecified) | 0.21 | i | i | i | i | i
C=C1C(=O)O[C@@H]2C[C@@H](C)[C@@H]3C=CC(=O)[C@@]3(C)[C@@H](OC(=O)CC(=O)O[C@H]3[C@@H]4C(=C)C(=O)O[C@@H]4C[C@@H](C)[C@@H]4C=CC(=O)[C@]43C)[C@H]12 | -4.7* | i | i | i | i | i
CNCCc1c(C)n[nH]c1C | 1.6 | i | i | i | i | i
Cc1cccc(OP(=O)(Nc2cccnc2)Oc2cccc(C)c2)c1 | 1.2 | i | 11* | i | i | i
COc1ccc(OC)c(NP(=O)(Oc2ccccc2)Oc2ccccc2)c1 | -2 | i | 10* | i | i | i
CCCCCCCSc1cc(OC)c(CCN(C)C)cc1OC | -9.9* | i | i | i | i | i
CCOC(=O)C1(CCOc2ccccc2)CCN(Cc2ccccc2OC)CC1 | -2.8 | i | i | i | i | i
CC(=O)OC1N=C(c2ccccc2Cl)c2cc(Br)ccc2N(C)C1=O (stereo unspecified) | -0.46 | i | i | i | i | i
Nc1ccc(Cl)cc1C(=O)c1ccccc1Cl | -0.29 | i | 34* | i | i | i
Cc1cc(OCC(=O)N2C[C@H]3C[C@@H](C2)c2cccc(=O)n2C3)c2c(C)cc(=O)oc2c1 | -0.82 | i | i | i | i | i
CC(NS(=O)(=O)OCC(Cl)(Cl)Cl)c1ccccc1 (stereo unspecified) | -5.7* | i | i | i | i | i
CNc1cc(Cl)c2nonc2c1[N+](=O)[O-] | -6.6* | i | i | i | i | i
CCNC(=S)N1CCn2cccc2C1c1cccnc1 (stereo unspecified) | 0.25 | i | i | i | i | i
